Screening data as filed in PubChem.
IMP-1 inh-1 – blocks Pseudomonas aeruginosa IMP-1 metallo-beta-lactamase | purified IMP-1, nitrocefin hydrolysis, epi-absorbance fluorescence | inhibition, % at 5.6 µM | 0.45% of 290,000 active;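 active = inhibition above the mean plus 3 SD of all compounds in the same screening run, cut at about 4.5% in these data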;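 note: 0% = IMP-1 with DMSO and 100% = DMSO wells lacking enzyme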
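System: Purified recombinant IMP-1 metallo-beta-lactamase enzyme | Measured by: Fluorescence quenching readout, ex 480/em 530 nm | Replication: Singlicate | Incubation: 15 min preincubation plus 25 min reaction at 25 °C | Evaluation: Percent inhibition from optical density relative to buffer-blank wells | Benchmarks: DMSO with and without IMP-1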
MEKK3 PB1 HTS – MEKK3-MEK5 PB1 interaction, increase or decrease | Q99759 | bead-based flow cytometry, Alexa488-MEK5 binding to MEKK3; actives lie on both sides; 0 = blocked by unlabeled MEK5, 100 = vehicle | binding response (% of control), % at 10 µM | 1.4% of 290,000 active;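 active = binding response more than 3 SD above or below the average of its plate-row segment, actives on both sides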;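 note: Alexa488 bead fluorescence after subtracting the streptavidin-only scavenger bead signal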
MEKK2wt PB1 HTS – raises or lowers MEK5 binding to wildtype human MEKK2 PB1 domain. binding response (% of control), % at 10 µM. Q9Y2U5. 1.1% of 290,000 active. bead flow cytometry, Alexa488-MEK5 binding to MEKK2 WT; actives lie on both sides; in the data active = binding response below about 67% or above about 130%
MEKK2mut PB1 HTS – signal of MEK5 binding to mutant human MEKK2 PB1 domain. 0.35% of 290,000 active. percent response, % at 10 µM. bead flow cytometry, Alexa488-MEK5 binding to MEKK2 mutant. AID 1530; in the data active = percent response above about 24%, passing the limit was not always enough
VIM-2 inhibitor – blocks Pseudomonas aeruginosa VIM-2 metallo-beta-lactamase; purified VIM-2, nitrocefin hydrolysis, epi-absorbance fluorescence; inhibition, % at 5.6 µM; 0.89% of 290,000 active; AID 1527;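 active = inhibition above the mean of all tested compounds plus 3 SD, cutoff set per screening run, cut at about 7.5% in these data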;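 note: red hydrolysis product quenches plate fluorescence so inhibitors raise well fluorescence; 0% = enzyme with DMSO and 100% = DMSO without enzyme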
IMP-1 inh-2 – selectivity counter-screen for VIM-2 inhibitors: IMP-1 metallo-beta-lactamase inhibitors; inhibition, % at 5.6 µM; 1,300 tested, under 10 active; purified IMP-1, nitrocefin hydrolysis, epi-absorbance fluorescence; AID 1856; shares compounds with VIM-2 inhibitor; call rule not given here;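 note: 0% = enzyme with vehicle and 100% = vehicle without enzyme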
VIM-2 FRET inh – VIM-2 FRET inhibition, artifact counter-screen. 23% of 1,300 active. shares compounds with VIM-2 inhibitor. purified VIM-2, CCF2 FRET substrate hydrolysis. inhibition, % at 5.6 µM;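 active = inhibition above the mean of all tested compounds plus 3 SD, cut at about 19% in these data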;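 note: 0% = VIM-2 plus DMSO and 100% = no enzyme wells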
TEM-1 inh – blocks E. coli TEM-1 beta-lactamase in VIM-2 selectivity screen. AID 1866. inhibition, % at 5.6 µM. shares compounds with VIM-2 inhibitor. 3% of 1,300 active. Purified TEM-1, nitrocefin hydrolysis, epi-absorbance fluorescence;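 active = inhibition above that campaign's mean inhibition plus 3 SD, cut at about 0.46% in these data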;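 note: 0% = TEM-1 with DMSO and 100% = TEM-1 with 100 µM potassium clavulanate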
Target sequence (P62593 whole entry, looked up): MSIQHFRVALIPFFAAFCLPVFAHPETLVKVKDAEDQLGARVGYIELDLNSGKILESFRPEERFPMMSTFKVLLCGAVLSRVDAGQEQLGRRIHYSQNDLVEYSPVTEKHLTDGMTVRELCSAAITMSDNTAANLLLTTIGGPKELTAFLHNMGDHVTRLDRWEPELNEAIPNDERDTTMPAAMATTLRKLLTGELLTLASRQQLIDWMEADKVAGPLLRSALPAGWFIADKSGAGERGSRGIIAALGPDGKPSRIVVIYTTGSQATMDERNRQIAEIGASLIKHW
VIM-2 confirm 2 – confirmation of P. aeruginosa VIM-2 metallo-beta-lactamase inhibitors; shares compounds with VIM-2 inhibitor; purified VIM-2, nitrocefin hydrolysis, epi-absorbance; inhibition, % at 5.6 µM; 96% of 1,300 active; AID 2187;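 active = inhibition of the VIM-2 beta-lactamase enzyme above about 11% from the earlier first-round screen, limit read from the data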;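 note: 0% = VIM-2 with DMSO and 100% = buffer wells without enzyme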
Active calls of the source: *; / = no result given. Sampled rows, rich in hits. Any-hit rate of the full collection: about 3.4%.

SMILES	IMP-1 inh-1	MEKK3 PB1 HTS	MEKK2wt PB1 HTS	MEKK2mut PB1 HTS	VIM-2 inhibitor	IMP-1 inh-2	VIM-2 FRET inh	TEM-1 inh	VIM-2 confirm 2
CCN1CCc2c(sc(NC(=O)c3ccc(S(=O)(=O)N4CCOCC4)cc3)c2C(=O)OC)C1	-2.7	/	/	/	63.7*	-2.0	-1.8	-4.0	77.1*
CCCCc1cc(=O)oc2c3c(cc(OCC(=O)N4CCC[C@H]4C(=O)O)c12)OC(C)(C)CC3	-4.9	106.0	108.0	6.0	15.8*	-2.8	36.1*	-5.9	20.3*
Cc1cc(C)c2c(N)c3ccccc3nc2n1	-2.8	96.0	98.0	-4.0	16.2*	-3.5	-6.9	-5.5	33.2*
COc1ccc(N2C(=O)c3ccccc3NC23CCCC3)cc1	-3.6	97.0	98.0	-1.0	-0.3	/	/	/	/
S=c1[nH]nc(C2CC2)n1Cc1ccco1	1.9	82.0	88.0	-7.0	25.4*	-3.5	56.0*	-7.2	35.6*
Cc1nn(-c2ccccc2[N+](=O)[O-])c(=O)c2ccccc12	-2.3	106.0	106.0	6.0	-2.0	/	/	/	/
Cc1[nH]ncc1N=Cc1ccc([N+](=O)[O-])cc1	-2.9	99.0	99.0	-1.0	-1.6	/	/	/	/
CCC(C(=O)NCCN1CCOCC1)n1nc(C)n2c(cc3sccc32)c1=O (stereo not drawn)	0.0	101.0	101.0	2.0	-1.5	/	/	/	/
O=C(CCCN1C(=O)c2cccc3cccc(c23)C1=O)NC1CCS(=O)(=O)C1 (stereo not drawn)	-2.8	103.0	101.0	-2.0	14.8*	-1.6	-1.8	-0.1	21.8*
Cc1cc(NCCOCCO)n2c(nc3ccccc32)c1C#N	-2.8	104.0	104.0	5.0	33.0*	-3.5	-9.0	-4.1	49.5*
S=C(NCc1ccccn1)Nc1cccc(Cl)c1	-4.3	102.0	102.0	4.0	-1.9	/	/	/	/
Cc1cccc(NC(=O)/C=C/c2ccc([N+](=O)[O-])s2)c1	0.1	98.0	112.0	11.0	-0.9	/	/	/	/
O=C(O)COc1ccc(NC(=O)c2ccc3c(c2)C(=O)N(Cc2ccccc2)C3=O)cc1	-1.8	91.0	84.0	-12.0	0.2	/	/	/	/
CCCS/C(N)=N/N=C/c1ccccc1O	-3.9	108.0	107.0	10.0	-5.3	/	/	/	/
CC(C)(C)c1ccc(-c2n[nH]c(=S)n2CCCN2CCOCC2)cc1	-2.1	103.0	98.0	1.0	13.3*	-4.2	33.3*	-8.2	21.7*
C=C1c2cc(C)ccc2NC(=O)N1c1ccc(C)cc1	-1.1	104.0	104.0	6.0	-2.6	/	/	/	/
COc1cccc2sc(N(CCN(C)C)C(=O)/C=C/c3cccs3)nc12	-2.5	101.0	130.0	15.0	-2.7	/	/	/	/
Cc1ccc(C(=O)NN2CCOCC2)cc1[N+](=O)[O-]	-3.0	107.0	106.0	3.0	-1.6	/	/	/	/
O=C(COc1ccc2c3c(c(=O)oc2c1)CCC3)NCC(O)c1ccccc1 (stereo not drawn)	-1.5	101.0	99.0	2.0	14.1*	-2.3	-1.7	-5.8	22.5*
O=C(CSc1nnc(NC(=O)c2ccccc2F)s1)NC1CCCC1	-2.9	104.0	103.0	1.0	12.7*	-3.1	23.8*	-5.3	15.1*
COC(=O)c1c(NC(=O)c2ccco2)sc2c1CC(C)(C)NC2(C)C	1.3	106.0	114.0	6.0	13.5*	-4.5	3.0	-8.1	17.1*
CN1CCN(CC(=O)Nc2c(C(=O)C3CC3)oc3ccccc23)CC1	-4.2	88.0	91.0	-4.0	21.2*	-1.9	3.3	-7.0	35.7*
CCSc1nnc2ccc(-c3ccc(OC)c(OC)c3)nn12	-3.6	101.0	106.0	8.0	31.3*	-4.2	0.8	-8.5	43.9*
COc1ccc2c(c1)c1ncn(Cc3ccco3)c(=O)c1n2C	-4.9	95.0	94.0	-2.0	1.1	/	/	/	/
Cc1cccc(C)c1NC(=S)N/N=C/c1c(Cl)cccc1Cl	-2.3	108.0	101.0	-4.0	-4.2	/	/	/	/
SMILES	IMP-1 inh-1	MEKK3 PB1 HTS	MEKK2wt PB1 HTS	MEKK2mut PB1 HTS	VIM-2 inhibitor	IMP-1 inh-2	VIM-2 FRET inh	TEM-1 inh	VIM-2 confirm 2
O=C(NCCCN1CCOCC1)c1ccccc1-c1ccccc1	-4.4	102.0	108.0	5.0	-1.5	/	/	/	/
Cc1ccc(/C=C/C(=O)NCc2ccncc2)cc1	0.2	100.0	111.0	10.0	-2.1	/	/	/	/
CCc1cc2c(CN3CCN(C)CC3)cc(=O)oc2cc1O	1.1	104.0	111.0	2.0	16.3*	-1.4	-16.4	1.1*	31.3*
COc1ccc(C2C(C(=O)Nc3cc(C)on3)c3ccccc3C(=O)N2C)cc1 (stereo not drawn)	-3.2	107.0	95.0	1.0	-3.0	/	/	/	/
CSC[C@H](NC(=O)COc1cc2c(c3oc(=O)c(C)c(C)c13)CCC(C)(C)O2)C(=O)O	-1.4	101.0	101.0	2.0	28.4*	-3.1	48.3*	-8.2	33.5*
COC(=O)c1sc(NC(=S)NC(=O)c2ccccc2)nc1C	1.6	103.0	114.0	9.0	-0.5	/	/	/	/
CC(=O)c1c(Cl)nc2cccc3c2c1-c1ccccc1C3=O	-2.5	107.0	105.0	6.0	20.4*	-0.5	0.4	-0.5	31.4*
CCCCN(CC)CCNC(=O)c1cc2c(=O)n(C)c3ccccc3c2n1C	-1.9	97.0	107.0	1.0	20.7*	-3.0	1.9	-7.1	29.8*
Cc1csc(NC(=O)c2c(-c3ccccc3)noc2C)n1	-1.9	101.0	101.0	-1.0	-3.0	/	/	/	/
CN(C)CCNC(=O)c1cc2c(=O)n(C)c3ccccc3c2n1C	-3.4	95.0	97.0	2.0	17.4*	-2.1	4.0	-6.5	28.0*
CSc1nc2ccsc2c(=O)n1-c1cccnc1	-2.1	97.0	96.0	-6.0	2.3	/	/	/	/
COc1ccc(C(c2nnnn2Cc2ccccc2)N2CCN(c3ccccc3)CC2)cc1 (stereo not drawn)	-1.8	92.0	93.0	-1.0	-2.9	/	/	/	/
O=c1[nH]nc(-c2ccc(F)cc2)cc1-c1ccccc1	-2.1	95.0	100.0	-3.0	-3.5	/	/	/	/
CC(C)NC(=O)CNc1ccc(C(F)(F)F)cc1[N+](=O)[O-]	-4.6	104.0	104.0	4.0	-3.7	/	/	/	/
O=C(CSc1ncn[nH]1)N1N=C(c2ccc(Cl)cc2)CC1c1ccco1 (stereo not drawn)	-0.5	95.0	92.0	-11.0	13.0*	-3.0	30.5*	-6.3	16.6*
